INS-1E ATP HTS: rescue of cytokine-induced death in INS-1E beta cells | INS-1E cytokine-induced death, ATP luminescence, 48 h; normalised: neutral wells 0, positive control 100 | protection from cytokine-induced ATP loss, % at 10 µM | hit rate 0.1% among 20,000;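 active = mean replicate protection from cytokine-induced ATP loss at least 50% and at least 75% of replicates each reaching 50%; inconclusive = meets only one of the two criteria, mean or replicate share; inactive = fails both the mean and replicate share criteria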
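assay system = INS-1E rat insulinoma cells | amount = 8000 cells per well | medium = phenol-red-free RPMI with 5% fetal bovine serum | doses = one compound concentration, pin transfer | timing = 48 h cytokine plus compound treatment, 10 min reagent incubation | also added = IL-1β, TNF-α and IFN-γ cytokine mix | signal = CellTiter-Glo luminescence measuring cellular ATP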
T cruzi HTS: inhibitors of intracellular Trypanosoma cruzi | intracellular Trypanosoma cruzi in host cells, plate reader | AID 651903 | activity score (inhibition), % at 5.01 µM | hit rate 4.9% among 22,000; in the data active = activity score above about 55%; inconclusive = no clear call, values can overlap the other calls;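 also: parasites and compound incubated about four days before reading; 0% = median of neutral control wells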
A1 apoptosis 2: compounds inhibiting A1, read as caspase activation. caspase activation, % (no concentration beside the values). MEF A1-2A-BIM cells, caspase-Glo luminescence, 3 h; percent of clofoctol response, DMSO zero. AID 2465. 24,000 tested, under 10 active; in the data active = caspase activation above about 5.9%; inconclusive = no clear call, values can overlap the other calls; inactive = below about 2.2%
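system = A1-2A-BIM-expressing MEF cells | quantity = 2500 MEF cells/well | dosing = 50 nL compound per well, pinned | schedule = overnight cell settling, then 3 h compound exposure, 37 °C | signal = luminescence from DEVD-luciferin Caspase-Glo reagent, 1:1 in 50 mM HEPES, 1 h RT | read-out = Caspase-3/7 activation, seen as rise in luminescence signal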
Starred values were filed as active, the others as inactive. Shown is part of a subset that was picked to be rich in hits.

How did Cc1nnc(Sc2ccc(/C=N/NC(=O)c3ccccn3)o2)n1C do in these assays?
INS-1E ATP HTS: 4; T cruzi HTS: -8; A1 apoptosis 2: -1

Results for C[C@@H]1CN([C@H](C)CO)C(=O)Cc2cc(NC(=O)Nc3ccc4c(c3)OCO4)ccc2O[C@H]1CN(C)CC1CCCCC1 ?
INS-1E ATP HTS: -15; T cruzi HTS: 64*; A1 apoptosis 2: 0

How did C[C@H](CO)N1C[C@H](C)[C@H](CN(C)CC2CC2)Oc2c(NC(=O)Nc3ccc(C(F)(F)F)cc3)cccc2C1=O do in these assays?
INS-1E ATP HTS: -9; T cruzi HTS: 82*; A1 apoptosis 2: 1

How did C[C@H]1CN([C@@H](C)CO)C(=O)Cc2cc(NC(=O)Nc3ccc(C(F)(F)F)cc3)ccc2O[C@H]1CN(C)Cc1ccc(Oc2ccccc2)cc1 do in these assays?
INS-1E ATP HTS: -19; T cruzi HTS: 4; A1 apoptosis 2: -1

What do the screens show for `COC(=O)CCCCCCC(=O)N/N=C/c1ccc(OC)c(Br)c1`?
INS-1E ATP HTS: -5; T cruzi HTS: 2; A1 apoptosis 2: 0

How did C[C@@H]1CN([C@@H](C)CO)C(=O)c2cccc(NC(=O)CCCCCC(=O)Nc3ccccc3N)c2O[C@H]1CN(C)Cc1ccc(Cl)c(Cl)c1 do in these assays?
INS-1E ATP HTS: 7; T cruzi HTS: 80*

How did C[C@@H]1CN([C@H](C)CO)C(=O)c2cccc(NC(=O)NC3CCCCC3)c2O[C@@H]1CN(C)Cc1ccc(-c2ccccc2)cc1 do in these assays?
INS-1E ATP HTS: -32; T cruzi HTS: 70*

Results for Cc1ccc(S(=O)(=O)N(C)C[C@H]2Oc3c(NC(=O)c4ccc(-c5nccs5)cc4)cccc3C(=O)N([C@@H](C)CO)C[C@H]2C)cc1 ?
INS-1E ATP HTS: 0; T cruzi HTS: 26

Results for COC(=O)C(CC#Cc1ccc2c(c1)[C@]1(C(=O)N2)[C@H](C(N)=O)[C@H]2C(=O)O[C@H](c3ccccc3)[C@H](c3ccccc3)N2[C@@H]1c1ccccc1OCCO)C(=O)OC ?
A1 apoptosis 2: 0

How did C[C@@H]1CN([C@H](C)CO)C(=O)Cc2cc(NS(=O)(=O)c3ccc(Cl)cc3)ccc2O[C@@H]1CN(C)S(=O)(=O)c1ccccc1 do in these assays?
INS-1E ATP HTS: 0; T cruzi HTS: 59*; A1 apoptosis 2: -1

How did O=C(O)CCCCCC(=O)NN=C1CCCCCCC1 do in these assays?
INS-1E ATP HTS: 0; T cruzi HTS: -12; A1 apoptosis 2: 0

What do the screens show for `O=C(CCCCCCC(=O)Nc1ccccc1O)N/N=C/c1cc2c(cc1Br)OCO2`?
INS-1E ATP HTS: 11; T cruzi HTS: 9; A1 apoptosis 2: 0

How did O=C1N(CCS(=O)(=O)c2ccccc2)c2ccccc2[C@H]2OC(c3ccc(OCCCO)cc3)=N[C@@]12CCS(=O)(=O)c1ccccc1 do in these assays?
A1 apoptosis 2: -1

How did C[C@@H]1CN([C@H](C)CO)C(=O)c2cccc(NC(=O)c3ccncc3)c2O[C@@H]1CN(C)Cc1ccc2c(c1)OCO2 do in these assays?
INS-1E ATP HTS: -6; T cruzi HTS: -8; A1 apoptosis 2: 0

What do the screens show for `CC(C)(C)OC(=O)N1CCC[C@H]1/C=N/NC(=O)CCCCCC(=O)O`?
INS-1E ATP HTS: 6; T cruzi HTS: -5

What do the screens show for `COc1cc(Br)c(/C=N/NC(=O)c2cccc(C(=O)NO)c2)cc1OC`?
INS-1E ATP HTS: -5; T cruzi HTS: -3; A1 apoptosis 2: 2

Results for C[C@H]1CN([C@@H](C)CO)C(=O)Cc2cc(NC(=O)NC3CCCCC3)ccc2O[C@@H]1CN(C)Cc1ccc(Cl)c(Cl)c1 ?
INS-1E ATP HTS: -21; T cruzi HTS: 65*; A1 apoptosis 2: 1

What do the screens show for `C[C@H](CO)N1C[C@H](C)[C@H](CN(C)Cc2ccccc2)Oc2ccc(NC(=O)Nc3ccc(C(F)(F)F)cc3)cc2C1=O`?
T cruzi HTS: 32*

What do the screens show for `O=C(CCCCCC(=O)Nc1ccccc1O)N/N=C/c1cccc(O)c1`?
INS-1E ATP HTS: 10; T cruzi HTS: -9; A1 apoptosis 2: 2

What do the screens show for `COc1ccc(S(=O)(=O)Nc2ccc3c(c2)CC(=O)N([C@@H](C)CO)C[C@@H](C)[C@@H](CN(C)S(=O)(=O)c2ccc(F)cc2)O3)cc1`?
INS-1E ATP HTS: -8; T cruzi HTS: 63*

How did COc1ccc(NC(=O)Nc2ccc3c(c2)CC(=O)N([C@@H](C)CO)C[C@H](C)[C@H](CN(C)Cc2ccc(Cl)c(Cl)c2)O3)cc1 do in these assays?
INS-1E ATP HTS: -45; T cruzi HTS: 64*

Results for C[C@H]1CN([C@@H](C)CO)C(=O)c2cccc(NC(=O)c3ccc(-c4nccs4)cc3)c2O[C@H]1CN(C)C(=O)Nc1ccc(C(F)(F)F)cc1 ?
INS-1E ATP HTS: -11; T cruzi HTS: 24

Results for C[C@H](CO)N1C[C@H](C)[C@H](CN(C)S(=O)(=O)c2cccc(F)c2)Oc2ncc(C#Cc3ccc(C(F)(F)F)cc3)cc2C1=O ?
T cruzi HTS: 85*; A1 apoptosis 2: 0

Results for COC(=O)CCCCCCC(=O)N/N=C/[C@@H](O)[C@@H](O)[C@H](O)[C@H](O)CO ?
INS-1E ATP HTS: -10; T cruzi HTS: -6; A1 apoptosis 2: 0

What do the screens show for `Cc1ccc(S(=O)(=O)Nc2cccc3c2O[C@H](CN(C)Cc2ccc(C(=O)Nc4ccccc4N)cc2)[C@@H](C)CN([C@@H](C)CO)C3=O)cc1`?
INS-1E ATP HTS: 0; T cruzi HTS: 44; A1 apoptosis 2: 2

What do the screens show for `COC(=O)CCCCCCC(=O)N/N=C/c1ccccc1C(=O)O`?
INS-1E ATP HTS: 7; T cruzi HTS: -22

Results for C[C@@H]1CCCCO[C@@H](CN(C)Cc2ccc(Cl)c(Cl)c2)[C@@H](C)CN([C@H](C)CO)C(=O)c2cc(NC(=O)Cc3ccccc3)ccc2O1 ?
INS-1E ATP HTS: -45; T cruzi HTS: 64*; A1 apoptosis 2: 0

How did C[C@H](CO)N1C[C@H](C)[C@H](CN(C)Cc2ccc(C(=O)Nc3ccccc3N)cc2)Oc2ccc(NC(=O)CCC(F)(F)F)cc2CC1=O do in these assays?
INS-1E ATP HTS: 29; T cruzi HTS: 53; A1 apoptosis 2: 0

How did C[C@H](CO)N1C[C@H](C)[C@@H](CN(C)Cc2ccc(C(F)(F)F)cc2)OCCCC[C@H](C)Oc2ccc(NS(=O)(=O)c3ccc(F)cc3)cc2C1=O do in these assays?
A1 apoptosis 2: 2

What do the screens show for `C[C@H](CO)N1C[C@H](C)[C@H](CN(C)Cc2ccc(Oc3ccccc3)cc2)Oc2ccc(NC(=O)Nc3ccccc3)cc2CC1=O`?
INS-1E ATP HTS: -10; T cruzi HTS: 0

How did Cc1noc(C)c1S(=O)(=O)N(C)C[C@H]1Oc2c(NC(=O)c3nc4ccccc4s3)cccc2C(=O)N([C@H](C)CO)C[C@H]1C do in these assays?
INS-1E ATP HTS: -19; T cruzi HTS: 36; A1 apoptosis 2: -1

Results for COC(=O)CCCCCCC(=O)N/N=C/c1ccc(NC(=O)OC(C)(C)C)cc1 ?
INS-1E ATP HTS: 13; T cruzi HTS: 0

What do the screens show for `O=C(NO)c1cccc(C(=O)N/N=C/c2cccc(O)c2O)c1`?
INS-1E ATP HTS: -27; T cruzi HTS: 1; A1 apoptosis 2: -6

How did C[C@@H]1CN([C@H](C)CO)C(=O)Cc2cc(NC(=O)Nc3ccc4c(c3)OCO4)ccc2O[C@H]1CN(C)C(=O)Nc1ccc(C(F)(F)F)cc1 do in these assays?
INS-1E ATP HTS: -1; T cruzi HTS: -9

Results for O=C(N/N=C/c1ccc(O)c(O)c1O)c1ccccn1 ?
INS-1E ATP HTS: 21; T cruzi HTS: 51; A1 apoptosis 2: -11
